# Assay results taken from ChEMBL document CHEMBL1287652, “QSAR modeling, synthesis and bioassay of diverse leukemia RPMI-8226 cell line active agents” (2010).
# Tests used:
# Assay type in all cases: functional
# [1] = test system: EKVX; assay: Antitumor activity against human EKVX cells after 48 hrs by sulforhodamine B assay
# Method in brief: (§1)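 Cells were grown in RPMI-1640 with 5% FBS and 2 mM L-glutamine, plated at 5000–40,000 cells/well, and preincubated for 24 h. A time-zero plate was TCA-fixed. Compounds were added from DMSO stock at five concentrations for 48 h at 37 °C. Cells were fixed with TCA (adherent 10%, suspension 16%) and stained with SRB, and A515 was read. GI50 and TGI were calculated from Tz, control and test absorbances.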
# [2] = test system: T47D; assay: Antitumor activity against human T47D cells after 48 hrs by sulforhodamine B assay
# Method in brief: (§2)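 Cells grown in RPMI-1640 with 5% FBS and 2 mM glutamine, plated and preincubated 24 h; time-zero plates TCA-fixed. Five-level serial dilutions added, 48 h at 37 °C. TCA fixation, SRB staining, absorbance 515 nm. GI50 derived from [(Ti−Tz)/(C−Tz)]×100 = 50; TGI is concentration giving 100% growth inhibition.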
# [3] = test system: SF-539; assay: Antitumor activity against human SF539 cells after 48 hrs by sulforhodamine B assay; details: SF-539, 48 h
# Method in brief: (§3)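 Cells were cultured in RPMI-1640 (5% FBS, 2 mM L-glutamine), pre-incubated for 24 h with time-zero plates TCA-fixed, then exposed for 48 h to five serial dilutions. The SRB read-out at 515 nm used time-zero, control and test absorbances. GI50 solves [(Ti−Tz)/(C−Tz)]×100 = 50 (net protein increase). TGI is the concentration giving 100% growth inhibition.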
# [4] = test system: SK-MEL-2; assay: Antitumor activity against human SK-MEL-2 cells after 48 hrs by sulforhodamine B assay; details: SK-MEL-2, 48 h; method in brief: as §3
# [5] = test system: SW-620; assay: Antitumor activity against human SW620 cells after 48 hrs by sulforhodamine B assay; details: SW-620, 48 h; method in brief: as §2
# [6] = test system: Malme-3M; assay: Antitumor activity against human MALME-3M cells after 48 hrs by sulforhodamine B assay; method in brief: as §1
# [7] = test system: HCT-116; assay: Antitumor activity against human HCT116 cells after 48 hrs by sulforhodamine B assay; details: HCT-116, 48 h; method in brief: as §1
# [8] = test system: K562; assay: Antitumor activity against human K562 cells after 48 hrs by sulforhodamine B assay; details: K562, 48 h; method in brief: as §1
# [9] = test system: SK-MEL-28; assay: Antitumor activity against human SK-MEL-28 cells after 48 hrs by sulforhodamine B assay; details: SK-MEL-28, 48 h; method in brief: as §3
# [10] = test system: CCRF-CEM; assay: Antitumor activity against human CCRF-CEM cells after 48 hrs by sulforhodamine B assay; method in brief: as §1
# [11] = test system: UO-31; assay: Antitumor activity against human UO31 cells after 48 hrs by sulforhodamine B assay; details: UO-31, 48 h; method in brief: as §2
# [12] = test system: TK-10; assay: Antitumor activity against human TK10 cells after 48 hrs by sulforhodamine B assay; details: TK-10, 48 h; method in brief: as §2
# [13] = test system: HOP-62; assay: Antitumor activity against human HOP62 cells after 48 hrs by sulforhodamine B assay; details: HOP-62, 48 h; method in brief: as §1
# [14] = test system: A549; assay: Antitumor activity against human A549 cells after 48 hrs by sulforhodamine B assay; details: A549, 48 h; method in brief: as §1
# [15] = test system: MOLT-4; assay: Antitumor activity against human MOLT4 cells after 48 hrs by sulforhodamine B assay; details: MOLT-4, 48 h; method in brief: as §3
# [16] = test system: IGROV-1; assay: Antitumor activity against human IGROV1 cells after 48 hrs by sulforhodamine B assay; details: IGROV-1, 48 h; method in brief: as §1
# [17] = test system: SF-268; assay: Antitumor activity against human SF268 cells after 48 hrs by sulforhodamine B assay; details: SF-268, 48 h; method in brief: as §3
# [18] = test system: MDA-MB-231; assay: Antitumor activity against human MDA-MB-231 cells after 48 hrs by sulforhodamine B assay; details: MDA-MB-231, 48 h; method in brief: as §1
# [19] = Antitumor activity against human […] cells at 10 uM after 48 hrs by sulforhodamine B assay relative to control; details: values are per cent of control
# Method in brief: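 NCI panel lines were grown in RPMI-1640 with 5% FBS and 2 mM L-glutamine and seeded at 5000–40,000 cells/well according to doubling time. After 24 h at 37 °C, 5% CO2, one dose from a DMSO stock was added for 48 h. Cells were TCA-fixed (10% final adherent, 16% suspension), SRB-stained and read at 515 nm. Percent growth is relative to untreated control.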
# [20] = test system: OVCAR-5; assay: Antitumor activity against human OVCAR5 cells after 48 hrs by sulforhodamine B assay; details: OVCAR-5, 48 h; method in brief: as §3
# [21] = Antitumor activity against human […] cells after 48 hrs by sulforhodamine B assay; details: RPMI-8226, 48 h; method in brief: as §3
# [22] = test system: U-251; assay: Antitumor activity against human U251 cells after 48 hrs by sulforhodamine B assay; details: U-251, 48 h; method in brief: as §2
# [23] = test system: SR; assay: Antitumor activity against human SR cells after 48 hrs by sulforhodamine B assay; method in brief: as §3
# [24] = test system: OVCAR-3; assay: Antitumor activity against human OVCAR-3 cells after 48 hrs by sulforhodamine B assay; details: OVCAR-3, 48 h; method in brief: as §3
# [25] = test system: M14; assay: Antitumor activity against human M14 cells after 48 hrs by sulforhodamine B assay; details: M14, 48 h; method in brief: as §1
smiles,measurement,setting,value
COc1ccc(NC(=O)Nc2ccccc2OCCCOc2ccccc2NC(=O)Nc2ccc(OC)cc2)cc1,GI50,[1],10.5 µM
same,TGI,[1],> 100 µM
same,GI50,[2],> 100 µM
same,TGI,[2],> 100 µM
same,GI50,[3],3.4 µM
same,TGI,[3],> 100 µM
same,GI50,[4],> 100 µM
same,TGI,[4],> 100 µM
same,GI50,[5],> 100 µM
same,TGI,[5],> 100 µM
same,GI50,[6],0.3 µM
same,TGI,[6],5.3 µM
same,GI50,[7],5.3 µM
same,TGI,[7],> 100 µM
same,GI50,[8],31.7 µM
same,TGI,[8],> 100 µM
same,GI50,[9],> 100 µM
same,TGI,[9],> 100 µM
same,GI50,[10],14.4 µM
same,TGI,[10],78.9 µM
same,GI50,[11],> 100 µM
same,TGI,[11],> 100 µM
same,GI50,[12],4 µM
same,TGI,[12],49.7 µM
same,GI50,[13],3.3 µM
same,TGI,[13],9.4 µM
same,GI50,[14],> 100 µM
same,TGI,[14],> 100 µM
same,GI50,[15],17.7 µM
same,TGI,[15],36.6 µM
same,GI50,[16],> 100 µM
same,TGI,[16],> 100 µM
same,GI50,[17],7.3 µM
same,TGI,[17],> 100 µM
same,GI50,[18],8.8 µM
same,TGI,[18],> 100 µM
same,"growth, % of control at 10 µM",[19],77%
same,GI50,[20],> 100 µM
same,TGI,[20],> 100 µM
same,GI50,[21],58.3 µM
same,TGI,[21],> 100 µM
same,GI50,[22],3.7 µM
same,TGI,[22],28.8 µM
same,GI50,[23],0.2 µM
same,TGI,[23],4 µM
same,GI50,[24],> 100 µM
same,TGI,[24],> 100 µM
same,GI50,[25],45.7 µM
same,TGI,[25],> 100 µM
